SMILES strings stand for the structures. Bounds are passed on as bounds.

One assay concerns COLO 205. Briefly: Cytotoxicity against human COLO205 cells after 48 hrs by sulforhodamine B assay. The assay is classed as functional, cell-based. As to conditions: COLO 205, 48 h.
Assay [1] deals with A549. In words: Cytotoxicity against human A549 cells assessed as cell growth inhibition at 100 uM after 48 hrs by sulforhodamine B assay. Format: functional. The following applies: A549, 48 h, read-out: GI. The gist of the method:
(§1)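 Cell lines from NCI, grown in RPMI-1640 (2 mM glutamine, pH 7.4, 10% fetal calf serum, penicillin) at 37 °C, 5% CO2, 90% RH, viability >98% by trypan blue. 1×10^5 cells/ml seeded, grown 24 h, then compound added at 10 or 100 µM (DMSO stocks diluted in medium with gentamycin) for 48 h. TCA fixation, SRB staining, OD 540 nm; % growth inhibition versus untreated growth, blank-subtracted.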

Assay [2] concerns A549. Briefly: Cytotoxicity against human A549 cells assessed as cell growth inhibition at 10 uM after 48 hrs by sulforhodamine B assay. Format: functional. The following applies: A549, 48 h, read-out: GI. The gist of the method: as §1
In assay [3] the test system is HCT-15. In words: Cytotoxicity against human HCT15 cells assessed as cell growth inhibition at 10 uM after 48 hrs by sulforhodamine B assay. The assay is classed as functional. The following applies: HCT-15, 48 h, read-out: GI. The gist of the method:
as §1

In another assay the test system is HeLa. Briefly: Cytotoxicity against human HeLa cells after 48 hrs by sulforhodamine B assay. The assay is classed as functional, cell-based.
The subject of assay [4] is THP-1. In words: Cytotoxicity against human THP1 cells assessed as cell growth inhibition at 100 uM after 48 hrs by sulforhodamine B assay. As to conditions: THP-1, 48 h, read-out: GI. The assay is classed as functional. The method, boiled down:
as §1

Assay [5] concerns THP-1. Briefly: Cytotoxicity against human THP1 cells after 48 hrs by sulforhodamine B assay. Format: functional, cell-based. The following applies: THP-1, 48 h. The gist of the method:
(§2)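 Sulforhodamine B assay on NCI-sourced cells in RPMI-1640/10% FCS, seeded at 1×10^5 cells/ml and left 24 h, then serial dilutions of 2×10^-2 M DMSO stocks in gentamycin medium added for 48 h (37 °C, 5% CO2). Cells fixed with cold TCA, SRB dye dissolved in Tris pH 10.4, OD read at 540 nm. IC50 is the concentration inhibiting 50% of cell viability.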

Assay [6] relates to A549. In words: Cytotoxicity against human A549 cells after 48 hrs by sulforhodamine B assay. The assay is classed as functional, cell-based. The following applies: A549, 48 h. The method, boiled down: as §2
In another assay the test system is PC-3. In words: Cytotoxicity against human PC3 cells after 48 hrs by sulforhodamine B assay. Format: functional, cell-based. The following applies: PC-3, 48 h.
In assay [7] the test system is HEp-2. Briefly: Cytotoxicity against human Hep2 cells assessed as cell growth inhibition at 10 uM after 48 hrs by sulforhodamine B assay. The assay is classed as functional. The following applies: HEp-2, 48 h, read-out: GI. The gist of the method: as §1
The subject of assay [8] is HEp-2. Briefly: Cytotoxicity against human Hep2 cells assessed as cell growth inhibition at 100 uM after 48 hrs by sulforhodamine B assay. The assay is classed as functional. The following applies: HEp-2, 48 h, read-out: GI. The method, boiled down: as §1
The test system of assay [9] is THP-1. Briefly: Cytotoxicity against human THP1 cells assessed as cell growth inhibition at 10 uM after 48 hrs by sulforhodamine B assay. The assay is classed as functional. The following applies: THP-1, 48 h, read-out: GI. The method, boiled down: as §1
For assay [10], the system named is HCT-15. Briefly: Cytotoxicity against human HCT15 cells assessed as cell growth inhibition at 100 uM after 48 hrs by sulforhodamine B assay. Format: functional. The following applies: HCT-15, 48 h, read-out: GI. The method, boiled down:
as §1

Assay [11] relates to HCT-15. In words: Cytotoxicity against human HCT15 cells after 48 hrs by sulforhodamine B assay. Format: functional, cell-based. The following applies: HCT-15, 48 h. The gist of the method:
as §2

For assay [12], the system named is A549. In words: Cytotoxicity against human A549 cells assessed as cell growth inhibition at 1 uM after 48 hrs by sulforhodamine B assay. The following applies: A549, 48 h, read-out: GI. The assay is classed as functional.
The subject of assay [13] is THP-1. In words: Cytotoxicity against human THP1 cells assessed as cell growth inhibition at 1 uM after 48 hrs by sulforhodamine B assay. The assay is classed as functional. The following applies: THP-1, 48 h, read-out: GI.
Assay [14] relates to HCT-15. In words: Cytotoxicity against human HCT15 cells assessed as cell growth inhibition at 1 uM after 48 hrs by sulforhodamine B assay. The assay is classed as functional. As to conditions: HCT-15, 48 h, read-out: GI. The gist of the method:
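NCI-sourced cells in RPMI-1640 (2 mM glutamine, 10% FCS, penicillin), >98% trypan-blue viable, seeded at 1 × 10^5 cells/ml and grown 24 h (37 °C, 5% CO2). DMSO stocks diluted in medium with gentamycin; 48 h exposure. TCA fixation 1 h at 4 °C, 0.4% SRB stain 30 min, dye dissolved in Tris pH 10.4, OD 540 nm. Blank-subtracted; inhibition relative to untreated growth (100%).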

In assay [15] the test system is HEp-2. In words: Cytotoxicity against human Hep2 cells assessed as cell growth inhibition at 1 uM after 48 hrs by sulforhodamine B assay. The assay is classed as functional. The following applies: HEp-2, 48 h, read-out: GI.

In the case of `O=C1C(=O)N(CCCBr)c2ccccc21`, the IC50 in the assay on COLO 205 is above 100 µM; in the assay with HeLa, 7.77 µM; in the assay on THP-1 [5] it was above 100 µM; in the assay with A549 [6] it was above 100 µM; in the assay with PC-3 it was 15.3 µM; with HCT-15 [11] it was 13.8 µM. The inhibition of growth at 100 µM in the assay with A549 [1] stood at 37%; in the assay on THP-1 [4], 95%; in the assay on HEp-2 [8], 93%; in the assay on HCT-15 [10] it was 93%. In addition, the inhibition of growth at 10 µM in the assay on A549 [2] was 0%; in the assay with HCT-15 [3] it was 59%; with HEp-2 [7] it was 36%; with THP-1 [9], 80%.

With `O=C1C(=O)N(CCCCBr)c2ccccc21`, the IC50 was 54.2 µM in the assay on COLO 205; 4.57 µM in the assay on HeLa; 12.4 µM with THP-1 [5]; above 100 µM in the assay on A549 [6]; 10.9 µM in the assay with PC-3; 11.8 µM in the assay with HCT-15 [11]. Moreover, the inhibition of growth at 100 µM in the assay with A549 [1] turned out to be 49%; in the assay on THP-1 [4], 90%; in the assay with HEp-2 [8], 68%; in the assay with HCT-15 [10], 88%. Further, the inhibition of growth at 10 µM in the assay with A549 [2] worked out at 30%; with HCT-15 [3] it was 62%; in the assay with HEp-2 [7] it was 33%; in the assay with THP-1 [9], 90%.

Take `O=C1C(=O)N(CCCCCBr)c2ccccc21`: the IC50 was above 100 µM in the assay on COLO 205; 5.49 µM with HeLa; 42.3 µM in the assay on THP-1 [5]; above 100 µM in the assay on A549 [6]; 11.5 µM in the assay with PC-3; 8.46 µM with HCT-15 [11]. Besides, the inhibition of growth at 100 µM in the assay with A549 [1] is 40%; in the assay with THP-1 [4] it was 91%; in the assay with HEp-2 [8], 81%; in the assay with HCT-15 [10], 91%. The inhibition of growth at 10 µM with A549 [2] was 0%; in the assay with HCT-15 [3], 62%; in the assay with HEp-2 [7], 40%; with THP-1 [9], 85%.

On to `O=C1C(=O)N(CCCCCCBr)c2ccccc21`, for which the IC50 is above 100 µM in the assay on COLO 205; 12 µM in the assay with HeLa; 26.5 µM with THP-1 [5]; above 100 µM in the assay with A549 [6]; 11.7 µM in the assay with PC-3; 12.4 µM in the assay with HCT-15 [11]. The inhibition of growth at 100 µM in the assay with A549 [1] came to 53%; in the assay with THP-1 [4], 93%; in the assay with HEp-2 [8], 86%; in the assay on HCT-15 [10] it was 95%. The inhibition of growth at 10 µM in the assay with A549 [2] was found to be 0%; in the assay with HCT-15 [3], 67%; with HEp-2 [7] it was 48%; with THP-1 [9] it was 94%.

Regarding `O=C1C(=O)N(CCN2C(=O)c3ccccc3C2=O)c2ccccc21`, the inhibition of growth at 100 µM in the assay with A549 [1] came to 43%; in the assay with THP-1 [4], 96%; in the assay on HEp-2 [8] it was 68%; in the assay with HCT-15 [10] it was 86%. Further, the inhibition of growth at 10 µM in the assay on A549 [2] stood at 18%; in the assay on HCT-15 [3], 3%; in the assay on HEp-2 [7], 10%; with THP-1 [9], 9%.

As for `O=C1C(=O)N(CCCN2C(=O)c3ccccc3C2=O)c2ccccc21`, the inhibition of growth at 100 µM in the assay with A549 [1] was found to be 1%; in the assay on THP-1 [4] it was 96%; in the assay with HEp-2 [8], 30%; in the assay with HCT-15 [10], 58%. Besides, the inhibition of growth at 10 µM is 0% in the assay with A549 [2], 1% in the assay on HCT-15 [3], 11% in the assay on HEp-2 [7] and 8% in the assay with THP-1 [9].

Consider `O=C1C(=O)N(CCCCN2C(=O)c3ccccc3C2=O)c2ccccc21`, for which the inhibition of growth at 100 µM in the assay on A549 [1] is 36%; with THP-1 [4] it was 92%; with HEp-2 [8] it was 73%; in the assay with HCT-15 [10] it was 89%. Besides, the inhibition of growth at 10 µM turned out to be 0% in the assay on A549 [2], 4% in the assay with HCT-15 [3], 15% with HEp-2 [7] and 44% in the assay with THP-1 [9].

Regarding `O=C1C(=O)N(CCCCCN2C(=O)c3ccccc3C2=O)c2ccccc21`, the inhibition of growth at 100 µM with A549 [1] amounted to 36%; in the assay with THP-1 [4], 93%; in the assay on HEp-2 [8], 85%; in the assay on HCT-15 [10], 97%. Also, the inhibition of growth at 10 µM came out at 4% in the assay on A549 [2], 9% in the assay with HCT-15 [3], 10% in the assay with HEp-2 [7] and 60% with THP-1 [9].

With `O=C1C(=O)N(CCCCCCN2C(=O)c3ccccc3C2=O)c2ccccc21`, the IC50 in the assay on COLO 205 was above 100 µM; in the assay on HeLa, 8.82 µM; in the assay on THP-1 [5] it was above 100 µM; with A549 [6], above 100 µM; in the assay on PC-3, 12.8 µM; in the assay with HCT-15 [11], 9.73 µM. Besides, the inhibition of growth at 100 µM in the assay with A549 [1] is 14%; in the assay with THP-1 [4], 95%; in the assay on HEp-2 [8], 90%; with HCT-15 [10], 91%. The inhibition of growth at 10 µM in the assay on A549 [2] stood at 0%; in the assay with HCT-15 [3], 49%; with HEp-2 [7], 39%; in the assay on THP-1 [9] it was 96%.

As to `O=C1C(=O)N(CCBr)c2ccccc21`, the inhibition of growth at 100 µM with A549 [1] came out at 44%; in the assay with THP-1 [4], 96%; with HEp-2 [8] it was 71%; with HCT-15 [10] it was 89%. The inhibition of growth at 10 µM in the assay on A549 [2] was determined as 38%; with HCT-15 [3] it was 4%; with HEp-2 [7] it was 14%; in the assay with THP-1 [9], 14%.

Consider `COc1cccc2c1C(=O)c1c(O)c3c(c(O)c1C2=O)C[C@@](O)(C(=O)CO)C[C@@H]3O[C@H]1C[C@H](N)[C@H](O)[C@H](C)O1` [DOXORUBICIN], for which the inhibition of growth at 1 µM amounted to 55% in the assay on A549 [12] and 96% in the assay on THP-1 [13].

On to `O=c1[nH]cc(F)c(=O)[nH]1` [FLUOROURACIL], for which the inhibition of growth at 1 µM in the assay with HCT-15 [14] stood at 31%.

In the case of `CO[C@@]12[C@H](COC(N)=O)C3=C(C(=O)C(C)=C(N)C3=O)N1C[C@@H]1N[C@@H]12` [MITOMYCIN], the inhibition of growth at 1 µM in the assay on HEp-2 [15] was determined as 31%.

The record behind these values is ChEMBL document CHEMBL1772942, “Synthesis and in vitro cytotoxic evaluation of N-alkylbromo and N-alkylphthalimido-isatins” (Bioorg Med Chem Lett, 2011).
